Compound activity as filed in PubChem.
Only some compounds are listed: those with a hit (about 5.7% of all), similar ones and a draw of the others.
SKKanGAS inh = inhibitors of SKKanGAS S. pyogenes growth in kanamycin (SK-promoter or general growth effect). BacTiter-Glo, 6 h. inhibition, % at 7.5 µM. 300,000 compounds, 1.3% hits;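 active = mean replicate score, as percent of positive control median, at least 50; inconclusive = mean below 50 but one replicate at or above 50; inactive = mean and every replicate below 50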;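 note: strain carries kanamycin resistance gene driven by streptokinase promoter and grows in 40 µg/ml kanamycin; loss of luminescence reflects streptokinase promoter inhibition or plain growth inhibition; 0% = median of DMSO wells and 100% = positive control at its reference dose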
T cruzi repl = blocks replication of Trypanosoma cruzi | inhibition, % (no concentration beside the values) | T. cruzi beta-gal in NIH3T3, luminescence, 90 h | 300,000 compounds, 1.4% hits;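 active = mean inhibition across valid replicates above about 55%, limit read from the data; inconclusive = mean below that limit but half or more replicates reach it; inactive = mean below it, under half of replicates reach it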;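 note: signal also drops with host cell toxicity which is not excluded here; 0% = plate median of DMSO wells and 100% = zero luminescence signal; higher percent means less beta-gal luminescence so fewer parasites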
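System: NIH/3T3 fibroblasts plus reporter T. cruzi. Medium: DMEM plus 2% FBS. Probe or stimulus: 5000 reporter trypomastigotes per well. Compound: single 50 nL compound addition per well in DMSO. Incubation: co-culture of at least 90 h after 3 h attachment. Detection: GalScreen β-gal luminescence, detergent lysis, 60 min. Evaluation: parasite load inhibition, %.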
Calb FLC = affects C. albicans growth with fluconazole; 300,000 compounds, 0.57% hits; growth inhibition, % (test concentration not listed); C. albicans CaCi-2 (fluconazole-resistant clinical isolate) + fluconazole, Alamar Blue growth, 48 h;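 active = growth inhibition above about 58% in most replicates, limit read from the data, passing the limit was not always enough; inconclusive = exactly half the replicates above a set limit; inactive = most replicates below a set limit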;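 note: all wells also contain fluconazole at 8 µg/ml as a sub-toxic cotreatment; 0% = median of DMSO wells and 100% = median of geldanamycin control wells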
Beta apoptosis = beta cell apoptosis inhibition | protection from apoptosis, % (no concentration beside the values) | INS-1E cytokine-induced death, ATP luminescence, 48 h; percent of positive-control rescue, neutral wells zero | 300,000 compounds, 0.8% hits;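 active = Every replicate reaches about 75%, or at least half do and their mean reaches it too, limit read from the data; inconclusive = At least half of replicates reach the limit but their mean does not; inactive = Under half of replicates reach the limit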;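 note: 0% = cytokine-treated negative control wells and 100% = positive control rescue; higher means more ATP so stronger rescue from cytokine killing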
CSC inhib = blocks cancer stem cells. inhibition, % at 7.5 µM. cancer stem cell-like cells viability, luminescence. AID 2717. 300,000 compounds, 1.1% hits; in the data active = inhibition above about 75%; inconclusive = no clear call, values can overlap the other calls; tested in HMLE shEcad cells
Mdm2 MdmX PPI = disrupts the human Mdm2-MdmX interaction. O15151+Q00987. SaOS-2 split-luciferase Mdm2/MdmX complementation, luminescence. inhibition, % at 8 µM. 330,000 compounds, 3% hits. AID 485346;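 active = inhibition of at least 50% at 8 µM in the primary screen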
Target sequence (O15151 whole entry, looked up): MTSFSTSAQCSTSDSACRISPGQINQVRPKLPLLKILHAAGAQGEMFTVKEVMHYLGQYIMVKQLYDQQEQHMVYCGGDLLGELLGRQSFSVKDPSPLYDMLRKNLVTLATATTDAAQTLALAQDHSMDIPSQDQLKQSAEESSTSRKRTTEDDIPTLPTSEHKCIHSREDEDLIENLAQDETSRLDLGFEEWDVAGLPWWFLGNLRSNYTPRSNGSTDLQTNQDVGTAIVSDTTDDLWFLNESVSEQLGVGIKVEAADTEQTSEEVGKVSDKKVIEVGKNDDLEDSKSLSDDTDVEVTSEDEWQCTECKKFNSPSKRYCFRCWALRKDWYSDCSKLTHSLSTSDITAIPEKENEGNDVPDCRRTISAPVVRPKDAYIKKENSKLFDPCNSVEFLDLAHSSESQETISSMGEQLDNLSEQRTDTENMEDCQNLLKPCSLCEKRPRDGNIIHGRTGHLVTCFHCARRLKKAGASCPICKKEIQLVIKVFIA
Target sequence (Q00987 whole entry, looked up): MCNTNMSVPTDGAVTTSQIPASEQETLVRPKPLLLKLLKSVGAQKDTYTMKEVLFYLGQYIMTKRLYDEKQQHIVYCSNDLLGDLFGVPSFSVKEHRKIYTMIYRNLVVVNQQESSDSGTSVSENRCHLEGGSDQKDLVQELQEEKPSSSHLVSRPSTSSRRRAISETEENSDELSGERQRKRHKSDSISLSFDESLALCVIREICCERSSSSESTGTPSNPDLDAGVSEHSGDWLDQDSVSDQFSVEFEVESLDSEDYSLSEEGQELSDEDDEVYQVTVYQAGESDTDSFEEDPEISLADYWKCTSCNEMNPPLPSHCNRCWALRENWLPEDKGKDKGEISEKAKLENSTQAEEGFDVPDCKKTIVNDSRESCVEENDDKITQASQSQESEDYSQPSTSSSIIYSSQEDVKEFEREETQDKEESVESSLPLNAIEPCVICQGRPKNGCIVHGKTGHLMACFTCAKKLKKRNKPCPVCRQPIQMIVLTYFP
* marks the source's active call; other numbers are inactive results; ? = inconclusive; nt = not tested or not shown.

SMILES	SKKanGAS inh	T cruzi repl	Calb FLC	Beta apoptosis	CSC inhib	Mdm2 MdmX PPI
CCN1C(=O)[C@H]2[C@@H](c3ccc(-c4ccccc4)c(OC)c3)N[C@@](CC(C)C)(C(=O)OC)[C@H]2C1=O	nt	nt	nt	1.5	nt	22.1
Cc1cc(/C=N/n2cnnc2)c(C)n1-c1ccc(OCc2ccccc2F)cc1	25.5	37.6	-7.5	122.0*	40.2	49.5
CC1C(=O)CC(c2ccc([N+](=O)[O-])cc2)NC1c1ccc([N+](=O)[O-])cc1 (configuration not stated)	2.2	46.1	15.7	4.4	38.6	25.1
CC1CN(c2nc3ccccc3nc2C(C#N)C(=O)OC2CCCCC2)CC(C)O1 (configuration not stated)	21.3	62.9*	-3.6	32.9	11.7	16.7
C/C(=N/NC(=O)CNC(=O)c1ccccn1)c1ccccc1	9.1	-38.7	35.2	-5.6	5.6	8.7
Cc1cc(C)c(-c2csc(NC(=O)COC(=O)c3ccc4c(c3)OCO4)n2)c(C)c1	-7.4	54.9*	7.9	-3.1	-8.6	-25.0
CC(Oc1ccc(Cl)cc1Cl)c1nc(-c2ccc(NC(=O)c3ccco3)cc2)no1 (configuration not stated)	54.0*	-11.9	-8.5	10.9	62.6	-12.3
CCC(C)n1c(SCC(=O)NC(=O)Nc2ccc3c(c2)OCCO3)nc2ccccc2c1=O (configuration not stated)	22.7	65.6*	-9.6	2.0	9.8	45.4
Cn1c(=O)c2c(nc(Oc3ccccc3N)n2C)n(C)c1=O	3.7	-17.1	-0.5	1.1	-22.9	23.4
CN(C)C(CNS(=O)(=O)c1ccc2ccccc2c1)c1ccccc1 (configuration not stated)	-0.9	7.3	-2.1	1.1	81.6*	-9.2
C=C1C(C(=O)Nc2cccc(OC)c2)C1C(=O)Nc1cccc(OC)c1 (configuration not stated)	-4.2	4.8	-10.4	0.1	3.6	2.3
Fc1ccc(N2CCN(C3=Nc4cccc5cccc3c45)CC2)cc1	-2.0	64.0*	-1.6	9.6	-7.3	18.3
O=S(=O)(c1ccc(Cl)cc1)N1CCCC(C(F)(F)F)C1 (configuration not stated)	6.5	-12.6	-0.6	-5.3	-8.4	18.8
Cc1ccc(-c2nc(CS(=O)CC(=O)NCc3ccc4c(c3)OCO4)c(C)o2)cc1 (configuration not stated)	-0.3	2.1	-1.5	8.6	75.7*	35.5
Cc1nn(-c2ccccc2)c(Cl)c1C1C(C#N)=C(N)OC2=C1C(=O)CCC2 (configuration not stated)	86.9*	-5.2	11.4	-1.6	-9.2	-21.8
CCCCOc1ccccc1C(=O)NNC(=S)NC(=O)c1ccccc1[N+](=O)[O-]	76.9*	27.0	102.5*	66.8	20.0	41.9
N#Cc1c(-c2ccccc2)nc(-c2ccccc2)nc1N1CCOCC1	-5.8	-9.2	-2.6	0.5	7.6	30.2
COc1ccc(NC(=O)c2ccccc2F)cc1Cl	-0.1	-11.2	3.3	-5.1	0.0	-41.4
CC(=O)c1sc(NC(=O)c2ccccc2F)nc1-c1ccccc1	20.2	7.7	40.8	2.0	13.6	-110.8
CC(C)Cc1nnc(NC(=O)CCC(=O)NC2CCCCC2)s1	-5.1	-3.0	-8.6	-5.0	-11.4	18.3
CCCN1CCCc2cc(CN)ccc21	-11.2	89.0*	16.9	98.1*	13.8	16.6
COc1ccc(-c2sc3ccc(OC)cc3c2C#CCCO)cc1	97.5*	23.3	2.6	6.6	99.2*	11.3
COc1cccc2sc(N(CCN(C)C)C(=O)c3ccc(S(=O)(=O)N4CCCC4)cc3)nc12	12.2	13.1	-7.1	1.2	6.3	14.4
CC(C)C[C@H]1CN=C(Nc2ccccc2)N1CCc1ccc(F)cc1	nt	nt	nt	90.3*	1.2	28.6
CC1Cc2ccccc2N1S(=O)(=O)c1cccc(C(=O)NCc2ccccn2)c1 (configuration not stated)	nt	nt	nt	-0.1	-8.0	-2.2
SMILES	SKKanGAS inh	T cruzi repl	Calb FLC	Beta apoptosis	CSC inhib	Mdm2 MdmX PPI
CC(C)(C)OC(=O)NCCCC[C@@H](C(=O)NCCCCCCCCCCC(=O)N1CCN(C(=O)OC(C)(C)C)CC1)n1cc(CCCC(=O)O)nn1	nt	nt	nt	0.3	-0.7	12.2
COc1ccc(Cc2nnc(NS(=O)(=O)c3ccc([N+](=O)[O-])cc3)s2)cc1	10.4	-11.6	13.8	-3.0	nt	-0.1
C/C(=N\OCc1ccc(C#N)cc1)c1cc2ccccc2o1	-18.0	3.5	77.7*	-1.4	5.1	5.2
CCNC(=S)N/N=C/c1cn(Cc2ccc(F)cc2)c2ccccc12	21.9	43.0	-5.5	5.9	89.6*	29.2
COCCCN(C(=S)NC(=O)C12CC3CC(CC(C3)C1)C2)c1c(N)n(Cc2ccccc2)c(=O)[nH]c1=O	-4.0	15.5	4.1	-4.5	0.0	5.2
O=C(NCc1cccnc1)c1cccc(OC2CCN(Cc3ccc(CO)o3)CC2)c1	-4.8	-0.3	4.1	5.6	1.1	6.3
CCOC(=O)c1c(CSc2ccc(C)cc2)oc2ccc(O)cc12	42.7	6.1	-9.9	-7.3	135.2*	25.0
O=C(N/N=C/c1ccncc1)c1ccc(COc2cccc3cccnc23)cc1	-6.1	-9.3	-12.1	-4.8	0.8	28.8
O=[N+]([O-])c1ccc(N/N=C/c2c[nH]c3ccccc23)cc1	8.5	4.8	-15.4	11.9	96.1*	25.3
O=C(CN(Cc1cccs1)S(=O)(=O)c1ccc(S(=O)(=O)NC2CCCCC2)cc1)Nc1ccccc1	20.7	57.3*	-0.8	38.1	57.7	2.6
Cn1nc([N+](=O)[O-])nc1Oc1ccccc1N	6.0	62.7*	6.7	nt	-0.5	15.6
Cc1ccc(-c2csc(NC(=O)C3=NN(C4CCS(=O)(=O)C4)C(=O)CC3)n2)cc1 (configuration not stated)	-7.8	-3.1	1.4	1.7	-9.6	16.4
COc1ccc(-c2[nH]n(-c3ccc([N+](=O)[O-])cc3)c(=O)c2C=NCc2ccccc2)cc1	-5.0	-10.6	-4.8	2.2	0.9	31.9
CCOc1ccc(S(=O)(=O)N2CCN=C2c2ccccc2)c(C)c1C	-1.5	-1.5	2.1	-6.4	3.1	6.7
CCC1=NN(C(=O)c2ccccc2O)C(O)(c2ccccc2)C1 (configuration not stated)	53.7*	-15.6	107.4*	86.9*	78.7*	41.2
O=C(CSc1nccc(=O)[nH]1)Nc1cc(C(F)(F)F)ccc1N1CCOCC1	2.7	-10.6	-19.1	-1.5	-6.2	-7.2
COc1ccc2oc(C(=O)Nc3nc4ccccc4[nH]3)c(C)c2c1	78.0*	30.5	11.6	28.3	27.4	-174.2
O=C(NCc1cccs1)c1nc2c(nnn2Cc2ccccc2Cl)c(=O)[nH]1	18.9	40.8	44.9	5.1	110.8*	nt
COc1ccc(/C=C2\Sc3ccc(C(=O)NCc4cccnc4)cc3N(C)C2=O)cc1OC	65.6*	-0.3	7.3	0.4	31.3	7.7
CCCOc1ccc(CNCCCOCC)cc1OC	1.4	62.5*	1.1	-21.0	-5.8	23.1
